Source: PubChem (The Scripps Research Institute Molecular Screening Center)
CHRM5 antagonist – blocks acetylcholine activation of human M5 receptor. P08912. CHO-hM5 cells, Fluo-8 calcium fluorescence, ACh EC80. inhibition, % at 3 µM. 360,000 compounds, 0.59% hits. AID 624040;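 active = inhibition above a per-plate cutoff, the mean of that plate's test compounds plus 3 SD, cut at about 27% in these data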;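 note: 0% = acetylcholine EC80 with DMSO and 100% = DMSO without agonist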
Target sequence (P08912 whole entry, looked up): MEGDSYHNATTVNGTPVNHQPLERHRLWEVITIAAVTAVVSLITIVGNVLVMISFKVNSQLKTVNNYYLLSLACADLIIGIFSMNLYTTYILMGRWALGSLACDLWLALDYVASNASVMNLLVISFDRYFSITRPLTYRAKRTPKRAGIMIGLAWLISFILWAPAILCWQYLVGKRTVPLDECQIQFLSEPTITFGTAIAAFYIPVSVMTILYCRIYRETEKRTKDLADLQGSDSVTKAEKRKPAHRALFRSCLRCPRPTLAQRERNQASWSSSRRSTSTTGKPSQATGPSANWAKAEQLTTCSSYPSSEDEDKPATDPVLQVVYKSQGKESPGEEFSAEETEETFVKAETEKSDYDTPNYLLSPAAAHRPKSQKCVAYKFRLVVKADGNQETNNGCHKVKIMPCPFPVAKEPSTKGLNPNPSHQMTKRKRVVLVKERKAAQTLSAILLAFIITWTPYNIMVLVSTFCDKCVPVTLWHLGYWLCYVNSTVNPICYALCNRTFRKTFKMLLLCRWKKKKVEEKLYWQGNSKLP
CHRM4 PAM – CHRM4 positive allosteric modulation. P08173. CHO-K1 hM4/Gqi5, Fluo-8 calcium fluorescence, ACh EC20; 0% = ACh EC20, 100% = maximal ACh. activation, % at 3 µM. 360,000 compounds, 0.4% hits. AID 624126;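 active = activation above its plate's cutoff, the mean activation of sample wells plus 3 SD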
CHRM5 agonist – agonists of human muscarinic M5 receptor (CHRM5). P08912. CHO-K1 hM5 cells, Fluo-8 calcium fluorescence; 0% DMSO wells, 100% maximal acetylcholine response. activation, % at 3 µM. 360,000 compounds, 0.19% hits. AID 624037;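 active = activation above the run's mean over test compounds plus 3 SD, cut at about 23% in these data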;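 note: signal is peak over basal fluorescence ratio across the kinetic read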
M4 ag – CHRM4 agonism in calcium assay; P08173; CHO-K1 hM4/Gqi5, Fluo-8 calcium fluorescence; vehicle 0%, full acetylcholine response 100%; activation, % at 3 µM; 360,000 compounds, 0.14% hits; AID 624127;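 active = activation above the run mean over all test wells plus 3 SD, cut at about 32% in these data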;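 note: peak over basal fluorescence ratio per well then scaled between controls; 0% = DMSO wells and 100% = acetylcholine at EC100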
CHRM4 antagonist – blocks acetylcholine activation of human M4 receptor | P08173 | CHO-hM4 cells, ACh EC80, Fluo-8 calcium fluorescence | inhibition, % at 3 µM | 360,000 compounds, 0.73% hits;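 active = inhibition above its plate's cutoff, the mean inhibition of sample wells plus 3 SD, cut at about 27% in these data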;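 note: 0% = acetylcholine EC80 with DMSO and 100% = DMSO without agonist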
M5 PAM – positive allosteric modulators of human muscarinic M5 receptor. activation, % at 3 µM. CHO-K1 hM5, Fluo-8 calcium, ACh EC20 PAM; 0% = ACh EC20, 100% = ACh EC100. 360,000 compounds, 0.3% hits. P08912;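 active = activation above the run cutoff, the mean activation of all test compounds plus 3 SD, cut at about 18% in these data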
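Replicates: One well per compound, no replicates | System: Human M5 receptor in CHO-K1 cells | Benchmarks: Low control EC20 acetylcholine (0%), high control EC100 acetylcholine (100%) | Probe or stimulus: Acetylcholine, EC20 level | Times: Fluo-8 loading 80 min at 37 °C plus 30 min room temperature | Signal: Intracellular calcium via Fluo-8 fluorescence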
* marks the source's active call; other numbers are inactive results. An excerpt weighted towards active compounds, which were near 1.8% of everything screened.

SMILES	CHRM5 antagonist	CHRM4 PAM	CHRM5 agonist	M4 ag	CHRM4 antagonist	M5 PAM
CN1CCN(S(=O)(=O)c2ccc(N3CCN(S(=O)(=O)/C=C/c4ccccc4)CC3)nc2)CC1	-6.0	-13.6	-11.9	1.7	30.2*	-15.8
CNC[C@@H]1Oc2cc(Br)ccc2S(=O)(=O)N([C@@H](C)CO)C[C@@H]1C	0.2	-13.4	0.0	1.4	48.0*	0.9
CN(CC(=O)Nc1ccc(Cl)c(C(F)(F)F)c1)C(=O)c1cc(=O)c2ccccc2o1	1.5	6.9	3.1	5.5	2.2	-2.8
O=C(NCc1cccc(C(F)(F)F)c1)c1[nH]c(C(F)(F)F)nc1-c1ccccc1	9.0	-3.6	11.0	14.2	7.3	-9.3
CC(C)C1C(=O)N(Cc2cn(CCC3OCCO3)nn2)CCS(=O)(=O)N1Cc1ccc(-c2ccc(F)cc2Cl)cc1 (stereo unspecified)	-0.8	-6.7	-3.1	7.9	-6.0	-4.2
COc1ccc(-c2csc(NC(=O)c3ccccc3NS(=O)(=O)c3ccc(F)c(F)c3)n2)cc1	42.3*	-22.4	1.3	13.3	12.4	-36.0
O=C(CN1CCOCC1)NNC(=S)Nc1ccccc1	-2.0	12.1	9.2	1.8	3.2	29.4*
COc1cccc(NC(=O)c2nc(S(C)(=O)=O)ncc2Cl)c1	18.2	-3.2	-1.7	-1.2	36.0*	-2.9
S=c1[nH]nc(CN2CCCCC2)n1Cc1ccccc1	6.2	-27.1	-18.1	0.2	31.5*	-33.2
Cc1ccc(NC(=O)c2cc(N3C(=O)C=CC3=O)ccc2N2CCOCC2)cc1	6.6	-2.0	2.2	2.1	12.4	20.6*
CCOC(=O)N1CCN(C(=O)c2ccc3nc(N4CCC(C)CC4)sc3c2)CC1	-2.3	15.7*	3.4	2.3	-2.2	3.8
Cn1ccnc1Sc1ccc(C(N)=O)cc1[N+](=O)[O-]	5.8	-3.6	0.0	2.0	3.5	-4.2
COc1ccc(NC(=O)C2(C)Cc3c(-c4ccc(N(C)C)cc4)ccnc3O2)cc1 (stereo unspecified)	9.2	4.1	-2.1	-1.4	-5.0	-2.3
CCCCCCCCN1N=N[C@H]2[C@H]1[C@@H]1C[C@H]2N(C(=O)OC(C)(C)C)O1	3.4	-15.2	-3.3	2.6	30.8*	-10.5
COc1ccccc1-c1ccc(/C=C2\C=CC(=O)O2)o1	27.1*	-15.0	70.4*	24.0	7.8	-23.8
c1ccc2c(c1)nc1n2CC2CON(C3CCCCC3)C12 (stereo unspecified)	0.4	24.9*	0.3	0.2	-8.0	11.1
Cc1ccc([N+](=O)[O-])c(OCCN2CCCCCC2)c1	0.7	-6.2	-9.8	2.1	-12.7	-6.1
CCOc1ccccc1NC(=O)c1ccc2c(O)c(S(=O)(=O)c3ccccc3)c(=O)[nH]c2c1	-0.8	0.1	0.9	0.7	-3.6	0.7
C[C@@H]1CN([C@@H](C)CO)C(=O)CCCn2nncc2CO[C@H]1CN(C)C(=O)OCc1ccccc1	2.7	-0.2	0.8	0.2	5.0	-3.4
CN(C)CCOC(=O)C1(c2ccccc2)CCOCC1	13.2	-6.3	-11.0	0.4	8.6	-28.0
O=C(NC(=S)NNC(=O)c1ccccc1O)c1ccccc1	10.6	-1.7	1.4	5.6	5.5	-1.2
Cc1nn(CC(=O)Nc2ccc(C(=O)N3CCCCC3)cc2)c(=O)c2ccccc12	-0.3	-0.9	-1.7	-0.3	5.6	-5.4
CCC(C)(C)NC(=O)C(c1ccco1)N(C(=O)CNC(=O)c1cccs1)c1cccnc1 (stereo unspecified)	28.8*	3.6	-1.5	6.0	-12.4	29.0*
NC(=O)C1CCN(C(=O)C2(NC(=O)Nc3cccc(F)c3)CCCCC2)CC1	9.0	-2.1	-1.4	-0.4	4.0	-4.7
NS(=O)(=O)c1ccc(NS(=O)(=O)c2ccc(NC(=O)c3ccc(-c4ccccc4)cc3)cc2)cc1	0.6	-0.5	27.2*	1.6	-1.7	-3.6
SMILES	CHRM5 antagonist	CHRM4 PAM	CHRM5 agonist	M4 ag	CHRM4 antagonist	M5 PAM
Cc1c(CCC(=O)N[C@@H](C)C(=O)O)c(=O)oc2cc3occ(-c4ccccc4)c3cc12	1.8	0.3	-2.5	1.2	2.9	3.0
CC(C)c1ccc(/C=C(\NC(=O)c2ccccc2)C(=O)NCCCN2CCOCC2)cc1	7.0	-0.3	-8.3	2.1	-4.5	3.7
Clc1ccc(C[n+]2csc3ccccc32)cc1	8.6	-8.1	18.0	-0.5	9.2	15.3
Cc1cc(Nc2nc3ccccc3[nH]c2=O)n(-c2ccccc2)n1	-8.6	-6.2	-1.8	7.6	-16.0	23.3*
COc1ccc(Nc2ncnc3sccc23)cc1	19.8	4.3	-1.2	1.9	-2.8	1.5
O=S(=O)(c1cccc2cnccc12)N1CCCNCC1	4.1	-2.6	-1.2	1.2	-2.1	-4.2
COc1cccc(NC(=O)c2cc(Cl)nnc2Cl)c1	-0.2	23.9*	-5.0	4.5	-6.6	8.2
CC(C)(C)c1ccc(C(O)CCCN2CCC(C(O)(c3ccccc3)c3ccccc3)CC2)cc1 (stereo unspecified)	10.4	-11.5	5.0	19.9	13.6	-6.7
O=C(N/N=C/c1ccco1)c1cccc([N+](=O)[O-])c1	-8.9	27.6*	-1.5	1.4	0.6	5.4
Cn1nc(CC(=O)Nc2ccc3c(c2)OCCO3)c2ccccc2c1=O	32.4*	2.6	5.6	8.5	16.0	-7.6
CCCCNc1c(-c2cccc(-c3ccc(OC)cc3)c2)nc2cc(C)ccn12	27.8*	-13.1	-7.2	15.2	41.5*	-32.4
S=C(NCc1ccccn1)NN=Cc1ccccn1	6.1	7.7	0.9	0.9	-4.0	11.3
Cc1ccsc1/C=N/NC(=O)c1nnn(-c2nonc2N)c1-c1ccc2c(c1)OCO2	-5.7	8.5	6.7	4.0	2.6	6.1
COc1ccc(NC(=S)NCCN2CCOCC2)c(OC)c1	-6.5	16.1*	-3.0	0.6	-4.7	2.4
O=c1ccc(-c2n[nH]c(=S)n2-c2ccc(F)c(Cl)c2)n[nH]1	-5.7	4.7	-6.2	1.5	-1.5	-0.8
CC(O)[C@H]1CNC(=O)C(=O)N1CCc1cccc(F)c1 (stereo partly specified)	4.6	-1.8	6.3	0.4	-1.6	-0.6
COc1ccc([C@@H]2CC=C(C(=O)O)[C@H](c3ccccc3F)N2S(=O)(=O)c2ccccc2C)cc1	-5.2	-1.0	4.4	-0.2	0.9	20.0*
N#CCCn1nc(-c2ccccc2)c2ccccc2c1=O	5.5	-2.3	-3.0	0.3	6.6	1.4
CC[C@H](C)[C@H](NS(=O)(=O)c1ccc(C)cc1)C(=O)N1CCC(C(=O)N[C@H](C(=O)O)C(C)C)CC1	-25.1	28.9	4.0	1.8	7.8	19.7*
C1=CN2CCC1C(c1ccccc1)C2 (stereo unspecified)	73.9*	-11.2	3.4	2.5	36.1*	-14.7
NC1=NC(=O)C(Cc2ccc(F)cc2)S1 (stereo unspecified)	-0.8	3.4	1.1	0.6	-5.7	1.5
COc1cc(N2CCCC2)c(OC)cc1/C=C1/NC(=S)NC1=O	16.7	-13.6	32.3*	30.4	26.0	-12.0
